Experimental data as given in ChEMBL document CHEMBL1143864, “Design and synthesis of potent antileishmanial cycloalkylidene-substituted ether phospholipid derivatives” (J Med Chem, 2008).

What was measured:
[1] = Toxicity in human erythrocytes assessed as hemolysis at 500 uM; type: cell-based, Erythrocyte; conditions: read-out: Activity
Leishmania infantum [2] = assay: Antileishmanial activity against Leishmania infantum MHOM/TN/80/IPT1/LEM235 intracellular amastigotes; type: functional, organism-based
Method in brief: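 THP-1 cells differentiated with retinoic acid for 3 days, infected with L. infantum promastigotes (1:4, 37 °C, 5% CO2) overnight. Free parasites removed on Histopaque 1077. Infected cells at 4 × 10^5 cells/mL mixed 1:1 with compound, 72 h at 37 °C/5% CO2. Percent infected cells counted by Giemsa microscopy; IC50 as for promastigotes.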

Leishmania infantum [3] = assay: Antileishmanial activity against Leishmania infantum MHOM/TN/80/IPT1/LEM235 promastigotes; type: functional, organism-based
Method in brief: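 Promastigotes grown in RPMI 1640 with 10% FCS, L-glutamine and antibiotics at 26 °C. Compounds, 65 mM stock in DMSO/ethanol 50/50, diluted 5-fold in medium (100 to 0.8 µM). Culture at 2 × 10^6 cells/mL mixed 1:1 with compound, 72 h at 26 °C. PI/SYBR-14 live/dead staining, flow cytometry, ≥10 000 cells; IC50 per Hills et al.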

Leishmania donovani = assay: Antileishmanial activity against Leishmania donovani MHOM/IN/80/DD8/LEM703 promastigotes
[4] = Toxicity in human erythrocytes assessed as hemolysis; type: cell-based, Erythrocyte
Method in brief: (§1)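 Washed erythrocytes from EDTA blood of healthy volunteers mixed 1:1 with compound in PBS (100 to 6.25 µM), 1 h at 37 °C. After centrifugation, supernatant absorbance read at 550 nm (reference 625 nm). Hemolysis % = (A − A0)/(Amax − A0) × 100, with PBS background and water as 100% lysis.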

THP-1 [5] = assay: Cytotoxicity against human THP1 cells after 72 hrs; type: cell-based; conditions: THP-1, 72 h
[6] = Toxicity in human erythrocytes assessed as hemolysis at 100 uM; type: cell-based, Erythrocyte; conditions: read-out: Activity; method in brief: as §1
THP-1 [7] = assay: Cytotoxicity against human THP1 cells at 50 uM after 72 hrs; type: cell-based; conditions: thp-1, 72 h
Method in brief: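 THP-1 monocytes in RPMI 1640/10% FCS at 1 × 10^6 cells/mL incubated 72 h with compound (50 to 1.56 µM). Dual PI/SYBR-14 staining; alive/dead ratio by flow cytometry, excitation 488 nm, read at 545 and 645 nm. At least 10 000 cells per sample, each staining experiment repeated thrice.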

[8] = Half life in human; type: ADME, organism-based; conditions: in vivo

Row | Structure (SMILES) | IC50 (Leishmania infantum [2]) [µM] | IC50 (Leishmania infantum [3]) [µM] | IC50 (Leishmania donovani) [µM] | half-life [8] [h] | hemolysis at 500 µM [1] [%] | HC50 [4] [µM] | IC50 (THP-1 [5]) [µM] | hemolysis at 100 µM [6] [%] | Activity (THP-1 [7])
1 | C[N+](C)(C)CC#CCOP(=O)([O-])OCCCCCCCCCCC=C1C2CC3CC(C2)CC1C3 | 5.2 | 44.3 | 41.1 | – | 100 | 100 | 75 | – | –
2 | C[N+]1(CCOP(=O)([O-])OCCCCCC2CCCCCCCCCCCCCC2)CCCCC1 | 1 | 2.8 | 1 | – | 80.8 | > 100 | 333 | 28.7 | –
3 | C[N+]1(CCOP(=O)([O-])OCCCCCC2CCCCCCCCCCCCCC2)CCOCC1 | 0.4 | 1.9 | 1 | – | 81.1 | > 100 | 244 | 34.8 | –
4 | C[N+](C)(C)CCOP(=O)([O-])OCCCCC=C1CCCCCCCCCCCCCC1 | 3.8 | 2.2 | 2.3 | – | 57.4 | > 100 | 154 | 38 | –
5 | CCCCCCCCCCCCCCCCOP(=O)([O-])O[C@@H]1CCC[C@H]1[N+](C)(C)C (relative stereo) | 3.3 | > 100 | 54.3 | – | 100 | 43.1 | 34.1 | 100 | –
6 | CCCCCCCCCCCCCCCCOP(=O)([O-])O[C@@H]1CCCC[C@H]1[N+](C)(C)C (relative stereo) | 1.7 | > 100 | 71.9 | – | 55.4 | > 100 | 21.3 | 20.4 | –
7 | C[N+](C)(C)[C@H]1CCC[C@@H]1OP(=O)([O-])OCCCCC=C1CCCCCCCCCCCCCC1 (relative stereo) | 0.2 | < 3.1 | < 3.1 | – | 100 | 44.3 | 75.4 | 80.5 | –
8 | C[N+](C)(C)[C@@H]1CCC[C@H]1OP(=O)([O-])OCCCCCCCCCCC=C1CCCCC1 (relative stereo) | 1.1 | > 100 | 8.6 | – | 100 | 76.3 | 30.7 | 66.4 | –
9 | C[N+](C)(C)[C@@H]1CCCC[C@H]1OP(=O)([O-])OCCCCCCCCCCC=C1CCCCC1 (relative stereo) | 1.1 | > 100 | 16.1 | – | 100 | 59.8 | 28.7 | 81.6 | –
10 | C[N+](C)(C)[C@H]1CCCC[C@@H]1OP(=O)([O-])OCCCCC=C1CCCCCCCCCCCCCC1 (relative stereo) | 1.6 | > 100 | 6 | – | 100 | 76.7 | 88.5 | 60.7 | –
11 | C[N+](C)(C)[C@@H]1CCC[C@H]1OP(=O)([O-])OCCCCCCCCCCC=C1C2CC3CC(C2)CC1C3 (relative stereo) | 0.3 | 38 | 3.9 | – | 100 | > 100 | 75 | 30.8 | –

The remaining compounds from weak to strong by IC50 (Leishmania infantum [2]), led by results:

Row | IC50 (Leishmania infantum [2]) [µM] | IC50 (Leishmania infantum [3]) [µM] | IC50 (Leishmania donovani) [µM] | half-life [8] [h] | Structure (SMILES) | hemolysis at 500 µM [1] [%] | HC50 [4] [µM] | IC50 (THP-1 [5]) [µM] | hemolysis at 100 µM [6] [%] | Activity (THP-1 [7])
12 | 9.1 | > 100 | 41.6 | – | C[N+]1(C)C2CCC1CC(=CCOP(=O)([O-])OCCCCCCCCCCC=C1C3CC4CC(C3)CC1C4)C2 | 100 | 61.3 | 147 | 82.3 | –
13 | 6.7 | 23.9 | 8.7 | 100 | CCCCCCCCCCCCCCCCOP(=O)([O-])OCC[N+](C)(C)C [MILTEFOSINE] | 100 | – | 28.6 | 96.1 | Toxic
14 | 4.4 | 1.8 | 1.94 | – | C[N+]1(CCOP(=O)([O-])OCCCCC=C2CCCCCCCCCCCCCC2)CCOCC1 | 88.3 | > 100 | 372 | 45.4 | –
15 | 4.1 | 1.7 | 2 | – | C[N+]1(CCOP(=O)([O-])OCCCCC=C2CCCCCCCCCCCCCC2)CCCCC1 | 100 | 68.4 | 272 | 71.6 | –
16 | 3.6 | 84.5 | 65.9 | – | C[N+]1(CCOP(=O)([O-])OCCCCCCCCCCC=C2CCCCCCCCCCCCCC2)CCCCC1 | 51.4 | > 100 | 72.6 | 36 | –
17 | 3.3 | 76.8 | < 3.2 | – | C[N+](C)(C)CCOP(=O)([O-])OCCCCC=C1CCCCCCCCC1 | 41.8 | > 100 | 349 | 2.1 | –
18 | 2.2 | 21.7 | < 3.13 | – | C[N+](C)(C)CCOP(=O)([O-])OCCCCCC1CCCCCCCCC1 | 100 | > 100 | 363 | 1.7 | –
19 | 0.9 | 50.2 | 41.5 | – | C[N+]1(CCOP(=O)([O-])OCCCCCCCCCCC=C2CCCCCCCCCCCCCC2)CCOCC1 | 100 | > 100 | 36.2 | 16.9 | –
20 | 0.8 | > 100 | 16.6 | – | C[N+](C)(C)[C@@H]1CCCC[C@H]1OP(=O)([O-])OCCCCCCCCCCC=C1C2CC3CC(C2)CC1C3 (relative stereo) | 100 | 66.6 | 39.7 | 66.8 | –
21 | 0.75 | 100 | 68.2 | – | C[N+](C)(C)CCOP(=O)([O-])OCCCCCCCCCCC=C1CCCCCCCCCCCCCC1 | 100 | 100 | 37.7 | 17.7 | –
22 | 0.7 | 1.4 | 0.9 | – | C[N+](C)(C)CCOP(=O)([O-])OCCCCCC1CCCCCCCCCCCCCC1 | 100 | > 100 | > 500 | 8.7 | Non-toxic
23 | 0.11 | 2.9 | 1 | – | C[N+](C)(C)CCOP(=O)([O-])OCCCCCCCCCCC=C1CCCCCCCCC1 | 43 | > 100 | 37.9 | 25.5 | –
